ASAP1 GAP inh: inhibitors of human ASAP1 ArfGAP activity; Q9ULH1; inhibition, % at 16.5 µM; ASAP1-stimulated ARF1 GTP hydrolysis, GDP FP detection; actives 0.19% (n = 360,000); AID 624377; in the data active = inhibition above about 25%
SKKanGAS inh: inhibitors of SKKanGAS S. pyogenes growth in kanamycin (SK-promoter or general growth effect); BacTiter-Glo, 6 h; inhibition, % at 7.5 µM; actives 1.3% (n = 300,000); AID 1662;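 active = mean replicate score, as percent of positive control median, at least 50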;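 also: strain carries kanamycin resistance gene driven by streptokinase promoter and grows in 40 µg/ml kanamycin; loss of luminescence reflects streptokinase promoter inhibition or plain growth inhibition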
ARFGAP1 inh: rat ARFGAP1 inhibition | Q62848 | Arfgap1-stimulated ARF1 GTP hydrolysis, GDP FP detection | inhibition, % at 16.5 µM | actives 0.26% (n = 360,000) | AID 651572;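 active = inhibition above a per-plate limit, mean inhibition of low control wells plus 3 SD, cut at about 25% in these data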
Target sequence (Q62848 1-136 limits assumed): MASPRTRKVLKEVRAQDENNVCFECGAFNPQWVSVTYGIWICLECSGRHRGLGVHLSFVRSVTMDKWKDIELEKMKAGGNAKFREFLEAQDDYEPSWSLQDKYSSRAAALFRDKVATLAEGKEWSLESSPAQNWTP
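System: truncated rat Arfgap1 GAP domain / Medium: HEPES-based buffer, pH 7.5 / Also added: N-terminally truncated human ARF1-GTP substrate / Incubation: enzyme reaction 120 min at 25 °C after 20 min preincubation / Measured by: FP of antibody-bound GDP Alexa 633 tracer, ex 620/em 688 nm / Replicates: singlicate, each compound tested once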
Calb FLC: affects C. albicans growth with fluconazole | C. albicans CaCi-2 + fluconazole, Alamar Blue growth, 48 h | growth inhibition, % (no concentration beside the values) | actives 0.57% (n = 300,000) | AID 1979;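 active = growth inhibition above about 58% in most replicates, limit read from the data, passing the limit was not always enough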;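 also: all wells also contain fluconazole at 8 µg/ml as a sub-toxic cotreatment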
sPLA2-III inh: Inhibits HGIII-sPLA2 liposome hydrolysis, primary screen; Q9NZ20; QFRET BODIPY PC-A2 liposome hydrolysis, fluorescence; actives 0.56% (n = 370,000); inhibition, % at 12.2 µM;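 active = inhibition above mean plus 3 SD of compounds lying within the high and low control bounds, cut at about 19% in these data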
Target sequence (Q9NZ20 whole entry, looked up): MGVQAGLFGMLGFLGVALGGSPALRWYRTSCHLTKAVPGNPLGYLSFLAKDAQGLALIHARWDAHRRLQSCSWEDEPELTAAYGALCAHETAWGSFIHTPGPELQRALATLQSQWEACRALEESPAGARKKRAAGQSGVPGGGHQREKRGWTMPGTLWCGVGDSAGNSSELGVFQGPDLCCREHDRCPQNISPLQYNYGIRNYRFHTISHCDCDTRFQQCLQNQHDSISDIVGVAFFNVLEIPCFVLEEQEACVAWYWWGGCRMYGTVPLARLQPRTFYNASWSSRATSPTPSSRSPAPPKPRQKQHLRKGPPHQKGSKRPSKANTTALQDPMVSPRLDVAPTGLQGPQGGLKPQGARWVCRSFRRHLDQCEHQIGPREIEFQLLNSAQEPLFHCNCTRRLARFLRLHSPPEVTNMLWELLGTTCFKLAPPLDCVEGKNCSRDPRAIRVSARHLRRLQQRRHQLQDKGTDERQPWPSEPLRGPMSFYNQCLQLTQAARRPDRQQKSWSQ
sPLA2 confirm: human GIII-sPLA2 inhibition, confirmation; shares compounds with sPLA2-III inh; recombinant hGIII-sPLA2, BODIPY PC-A2 QFRET fluorescence; inhibition, % at 12.2 µM; actives 34% (n = 2,000); AID 743280;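 active = mean inhibition across triplicates above the hit cutoff set in the earlier primary screen, cut at about 19% in these data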
BODIPY interf: optically interferes with 535nm fluorescence in sPLA2 counter-screen; BODIPY FL product fluorescence interference, QFRET; inhibition, % at 12.2 µM; actives 8.5% (n = 2,000); AID 743282; shares compounds with sPLA2-III inh;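 active = average inhibition above the solvent-only control mean plus 3 SD, cut at about 6% in these data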
BODIPY interf DR: interferes with 535nm fluorescence in dose response counter-screen. shares compounds with sPLA2-III inh. BODIPY FL product fluorescence interference, cell-free. IC50, µM. 240 tested, under 10 active;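 active = IC50 at or below 10 µM; inactive = IC50 above 10 µM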
Hits are given with their value; – = inactive; · = not tested or not shown. Shown are actives, neighbours in structure and some others; about 2.3% of the full set was active somewhere.

SMILES	ASAP1 GAP inh	SKKanGAS inh	ARFGAP1 inh	Calb FLC	sPLA2-III inh	sPLA2 confirm	BODIPY interf	others
O=C(NNC(=S)Nc1cccc(C(F)(F)F)c1)c1cccc(Cl)c1	–	–	–	–	24.3	33.3	6.5
COc1ccc(NC(=S)NC(NC(=O)c2cccc(Cl)c2)C(Cl)(Cl)Cl)c([N+](=O)[O-])c1 (stereo unspecified)	–	–	–	–	29	52	12
O=C(OCn1nnc2ccccc2c1=O)c1cc(-c2ccccc2)nc2ccccc12	–	–	–	–	23	–	–
Cn1c(=O)c2c(c3ccccc31)OC(C)(C)C=C2	–	·	–	·	–	·	·
CCc1ccc(NC(=O)CCCN2C(=S)NC(C)(C)CC2C)cc1 (stereo unspecified)	–	–	–	–	–	·	·
Cc1ccc(OCc2cc(C(=O)NCc3ccc(OC(F)(F)F)cc3)no2)cn1	–	–	–	–	–	·	·
O=S(=O)(c1ccc(-c2n[nH]c(=S)o2)cc1)N1CCCC1	–	–	–	–	21	–	–
CNC(=S)N1CCN(c2nc(-c3ccc(F)cc3)cs2)CC1	–	–	–	–	20	–	–
COC(=O)[C@]12C[C@H](CC(=O)N3CCC(c4ccccc4)CC3)C(=O)N(Cc3ccc(Cl)cc3Cl)C1=C[C@H](C(C)C)O[C@@H]2C1CC1	·	·	·	·	–	·	·
O=C(Cn1cnc2c(nnn2-c2cccc(F)c2)c1=O)Nc1ccc2c(c1)OCCO2	–	–	–	–	–	·	·
C/C(=N\N=C\c1cccc(F)c1)c1nnn(-c2nonc2N)c1C	–	–	–	–	20.5	–	–
CCOC(=O)C(NC(=O)Nc1ccc(Cl)cn1)(Oc1ccc(F)cc1)C(F)(F)F (stereo unspecified)	–	–	–	–	25.4	–	–
CN(C)c1ccc(-c2cc(O)c3ncccc3c2)cc1	–	·	–	·	27	–	–
Cc1cc(F)ccc1C(=O)N1CCC(Oc2cccnc2)CC1	·	·	·	·	–	·	·
Cc1nn(C)c(-c2n[nH]c(=S)n2Cc2ccco2)c1Cl	–	–	–	–	20.1	22.1	–
CCCCCCCCN1C(=O)[C@@H](CC(=O)NCCC(C)C)C[C@@]2(C(=O)OC)C1=C[C@H](C1CCCC1)O[C@@H]2C	–	·	–	·	–	·	·
CC(C)(C)c1ccc(-c2cn(C[C@H](Cc3ccccc3)n3c(=O)c4ccccc4n3Cc3ccccc3)nn2)cc1	·	·	·	·	–	·	·
COC(=O)C1=NN(c2ccccc2OC)C2C(=O)N(c3ccccc3OC)C(=O)C12 (stereo unspecified)	–	–	–	–	–	·	·
Cc1cc(N2CCN(Cc3ccc4c(c3)OCO4)CC2)n2nc(C)nc2n1	·	·	·	·	–	·	·
C[C@@H]1CC2=C(C(=O)OC(C)(C)O2)[C@H](c2ccc(F)cc2)O1	–	·	–	·	–	·	·
CCC1=NN(C(=O)c2ccccc2[N+](=O)[O-])C(O)(c2ccccc2)C1 (stereo unspecified)	–	·	–	·	23	–	–
Nc1ccc(C(=O)Oc2ccc([N+](=O)[O-])cc2)cc1	–	–	–	·	22.8	–	–
CN(C)c1ccc(N=Nc2nccs2)cc1	–	·	–	·	25.1	44.5	18.4
CCc1ccc2c(c1)C(c1cccs1)=NNC(c1cccnc1)=N2	–	–	–	–	–	·	·
C=CCn1c(O)c(N=NC(=O)c2ccccc2NS(=O)(=O)c2cccs2)c2ccccc21	–	–	–	–	–	·	·
SMILES	ASAP1 GAP inh	SKKanGAS inh	ARFGAP1 inh	Calb FLC	sPLA2-III inh	sPLA2 confirm	BODIPY interf	others
CCCCCn1nnnc1C1(C)CCSCC(=O)N1Cc1ccco1 (stereo unspecified)	·	·	·	·	–	·	·
Cc1ccc(NC(=O)C(OC(=O)c2cc(C)oc2C)c2ccccc2)cc1 (stereo unspecified)	–	–	–	–	–	·	·
CCOc1ccc(CSC(=N)N)cc1[N+](=O)[O-]	–	–	–	–	21.9	–	–
COc1ccc(C(C)(C)C)cc1NC(=S)NCCN1CCOCC1	–	–	–	–	19.9	–	–
S=c1[nH]nc(-c2ccc(Cl)cc2)n1/N=C/C=C/c1ccco1	–	–	–	–	25	30	–
N#C/C(C(N)=O)=c1/ccc2c(c1)N1C3=C(CCCC3)CC3CCCCC31N=2 (stereo unspecified)	–	–	–	–	26.4	44.8	–	BODIPY interf DR=–
CCN(Cc1cn(Cc2ccccc2)nn1)S(=O)(=O)c1ccc(N2CCCC2)cc1Br	·	·	·	·	–	·	·
CC1CN(c2ccc([N+](=O)[O-])c(NCCOc3ccccc3)c2)CCN1 (stereo unspecified)	–	–	–	–	39.1	–	–
CC1(C)CC(CCN)(Cc2ccccc2Cl)CCO1 (stereo unspecified)	–	–	–	–	19.7	–	–
Cc1ccc(N2CN(Cc3cccnc3)CNC2=S)cc1	–	–	–	–	–	·	·
NC(c1csc(Nc2cc(NCc3ccco3)ncn2)n1)c1ccccc1Cl (stereo unspecified)	–	·	–	·	23.0	–	–
COc1ccc(-c2c(C#N)c(SCC(N)=O)nc3c2CCCC3)cc1	–	–	–	–	20	20	–
COc1ccc(S[C@]2(C(=O)N3CCN(C(C)=O)CC3)CC(=O)N(C(=O)C3CC3)[C@@H]2c2ccc(OC)cc2)cc1	·	·	·	·	–	·	·
CC(=O)N1CCc2c1cccc2S(=O)(=O)NC(CC(C)C)C(=O)Nc1ccc(F)cc1Cl (stereo unspecified)	·	·	·	·	–	·	·
COc1ccc(NC(=O)NNC(=O)c2ccc3ccccc3c2O)cc1OC	–	–	–	–	28	28	–	BODIPY interf DR=–
CC(=O)Nc1ccc(C(=O)Nc2nc(-c3ccccn3)cs2)cc1	–	–	–	–	–	·	·
CCOC(=O)N1CCN(C(=O)CSc2nc(CC)nc3c2c(=O)n(C)c(=O)n3C)CC1	–	–	–	–	21	–	–
Cc1ccc(C)c(N2CN(Cc3cccnc3)CNC2=S)c1	–	–	–	–	19.8	–	–
Cc1noc(C)c1S(=O)(=O)N(C)C[C@@H]1OCc2cn(nn2)CCCC(=O)N([C@H](C)CO)C[C@H]1C	–	·	–	·	–	·	·
O=C(CN1CCOCC1)N/N=C/c1c(O)ccc2ccccc12	–	–	–	–	–	·	·
COC(=O)[C@]12CCCCC=C1N(CCC1=CCCCC1)C(=O)[C@H](CC(=O)N1CCC(c3ccccc3)CC1)C2	–	·	–	·	–	·	·
CCNC(=O)c1cc2c(c(-c3cccc(-c4cncnc4)c3)n1)[C@@H](CCO)N(C(C)=O)C2	–	·	–	·	21	–	–
Cc1ccccc1NC(=O)NNC(=O)c1ccc2ccccc2c1O	–	–	–	–	39	28	–	BODIPY interf DR=–
Oc1ccc(Nc2nc(-c3cccs3)cs2)cc1	–	–	–	–	22.5	23.1	9.7
O=C(Nc1ccccc1)Nc1c(-c2ccccc2)nc2ncccn12	·	·	·	·	–	·	·
O=C(NNC(=S)NC1CC2C=CC1C2)c1cccnc1 (stereo unspecified)	–	–	–	–	22.0	21.2	–
CCCOc1ccc(F)cc1-c1cc(C(=O)Nc2ccc(C)c(NS(C)(=O)=O)c2)[nH]n1	–	·	–	·	–	·	·
O=C(N/N=C/c1cc(Br)c(O)c(Br)c1)C1CC1	–	–	–	–	–	·	·
O=C(NCCc1c[nH]c2ccccc12)c1ccc(Sc2ccccc2Cl)c([N+](=O)[O-])c1	·	·	·	·	–	·	·
CCC(=O)Nc1ccc(C(=O)NNC(=O)CCCCC(=O)NNC(=O)c2ccc(NC(=O)CC)cc2)cc1	–	·	–	·	22	–	–
